SR-BI uptake up: activators of SR-BI mediated HDL lipid uptake; activation, % at 12.5 µM; AID 504775; CHO ldlA[mSR-BI] cells, DiI-HDL uptake fluorescence, 3 h; 100 = double the neutral-control signal; hit rate 0.096% among 320,000;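 active = mean replicate activation of at least 60% and every replicate at or above 60%; inconclusive = mean or all-replicate condition met, but not both; inactive = mean below 60% and not all replicates reaching 60%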;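 also: 0% = median plate neutral-control signal and 100% = twice that signal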
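System: CHO ldlA[mSR-BI] cells / Medium: HEPES-buffered (25 mM, pH 7.4) F12 plus 0.5% BSA / Probe or stimulus: labelled HDL, 10 µg/mL / Doses: single compound concentration, delivered by pin transfer / Schedule: 3 h, 37 °C / Measured by: DiI fluorescence, bottom read / Measure: cell-associated DiI fluorescence as measure of HDL uptake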
TLR9-MyD88 inh: blocks human TLR9 binding to MyD88; Q9NR96+Q99836; CHO BLA complementation TLR9-MyD88, CCF4 FRET ratio; inhibition, % at 4.98 µM; hit rate 0.21% among 340,000;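 active = inhibition above the mean over all tested compounds plus 3 SD, cut at about 21% in these data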;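 also: 0% = DMSO only wells and 100% = clavulanate BLA inhibitor control wells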
SR-BI HDL uptake: inhibitors of mouse SR-BI mediated HDL lipid uptake. Q61009. ldlA[mSR-BI] CHO cells, DiI-HDL uptake fluorescence, 3 h. inhibition, % at 12.5 µM. hit rate 0.96% among 320,000. AID 488896;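 active = mean replicate inhibition of at least 70% and a set share of replicates each scoring 70 or more; inconclusive = meets just one of the two criteria; inactive = fails both criteria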;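 also: 0% = median of neutral control wells and 100% = median of positive control wells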
Hep lipid drop: hepatic lipid droplet formation modulation | AML12 mouse hepatocytes, oleate lipid droplets, BODIPY imaging | inhibition, % at 6.5 µM | hit rate 0.4% among 240,000 | AID 1656;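 active = lipid droplet intensity inhibited by at least 50%, with more than 500 cells counted; inconclusive = wells with under 300 cells, treated as cytotoxic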
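Test system: AML12 hepatocytes (mouse); reagent: oleate loading, 100 µM; dosing: one dose, 6.5 µM compound; incubation: overnight exposure; signal: fluorescence imaging, 20x objective, two fields per well; read-out basis: % inhibition of corrected integrated BODIPY droplet signal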
TLR4 MyD88 comp: TLR4-MyD88 interaction inhibition in cells; O00206+Q99836; HeLa CL3-4 TLR4/MyD88 BLA complementation, FRET ratio; inhibition, % at 8.4 µM; hit rate 0.18% among 200,000; in the data active = inhibition above about 25%;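 also: 0% = vehicle and 100% = reference inhibitor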
Target sequence (O00206 whole entry, looked up): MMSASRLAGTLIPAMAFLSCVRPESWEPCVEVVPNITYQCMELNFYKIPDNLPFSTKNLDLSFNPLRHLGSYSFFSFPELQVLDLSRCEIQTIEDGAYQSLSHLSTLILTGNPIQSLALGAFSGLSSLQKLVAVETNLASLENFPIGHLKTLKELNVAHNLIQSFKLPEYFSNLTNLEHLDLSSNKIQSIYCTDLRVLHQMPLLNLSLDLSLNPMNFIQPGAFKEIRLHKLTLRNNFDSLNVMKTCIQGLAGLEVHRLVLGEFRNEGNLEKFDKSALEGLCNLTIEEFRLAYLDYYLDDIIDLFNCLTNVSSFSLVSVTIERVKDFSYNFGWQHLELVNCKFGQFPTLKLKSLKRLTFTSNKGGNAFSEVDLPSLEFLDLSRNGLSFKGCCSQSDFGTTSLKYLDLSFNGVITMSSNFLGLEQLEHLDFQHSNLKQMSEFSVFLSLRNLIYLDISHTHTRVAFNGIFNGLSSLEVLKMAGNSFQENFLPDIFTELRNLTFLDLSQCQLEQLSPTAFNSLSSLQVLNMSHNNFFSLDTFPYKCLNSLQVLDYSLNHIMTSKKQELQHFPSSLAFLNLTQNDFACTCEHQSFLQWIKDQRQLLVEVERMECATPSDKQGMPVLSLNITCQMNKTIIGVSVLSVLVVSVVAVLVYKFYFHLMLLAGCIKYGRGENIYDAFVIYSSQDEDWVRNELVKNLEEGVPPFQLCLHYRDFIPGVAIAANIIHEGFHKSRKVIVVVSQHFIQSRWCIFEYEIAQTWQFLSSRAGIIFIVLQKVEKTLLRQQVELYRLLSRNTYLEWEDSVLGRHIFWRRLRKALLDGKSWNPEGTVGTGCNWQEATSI
Target sequence (Q99836 whole entry, looked up): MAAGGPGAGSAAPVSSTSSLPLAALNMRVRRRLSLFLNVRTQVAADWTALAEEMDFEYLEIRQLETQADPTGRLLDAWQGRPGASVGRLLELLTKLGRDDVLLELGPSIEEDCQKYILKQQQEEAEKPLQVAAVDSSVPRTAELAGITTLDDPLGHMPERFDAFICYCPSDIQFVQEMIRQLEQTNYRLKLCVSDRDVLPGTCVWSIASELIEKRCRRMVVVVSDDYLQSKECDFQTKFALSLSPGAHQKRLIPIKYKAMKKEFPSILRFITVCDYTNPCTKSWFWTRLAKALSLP
NOD2 RIPK2 PPI: NOD2-RIPK2 protein interaction inhibition; hit rate 0.38% among 360,000; AID 624267; CHO BLA complementation NOD2-RIPK2, CCF4 ratio; inhibition, % at 4.98 µM; O43353; in the data active = inhibition above about 21%;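 also: 0% = vehicle only and 100% = reference blocker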
DiI quencher: quenches DiI-HDL fluorescence, an SR-BI assay artifact; hit rate 20% among 470; AC50, µM (series often up to 35 µM), inactives show at the highest dose activity change, negative = quenching; cell-free DiI-HDL fluorescence quenching, 30 min; shares compounds with SR-BI HDL uptake;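 active = quenching, a falling signal, with AC50 below a set limit tied to the top valid dose, actives reach about 32 µM in these data; inconclusive = no clear call, values can overlap the other calls; inactive = rising signal, and the rest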
Numbers without * were called inactive. Compounds with a hit are over-represented: about 1.6% of the library has one in this group of screens.

Screening CC1CCc2c(sc(Nc3nc4c(F)cccc4s3)c2C(N)=O)C1 (stereo unspecified) returned SR-BI uptake up -80, TLR9-MyD88 inh 5, SR-BI HDL uptake 80*, Hep lipid drop 4, TLR4 MyD88 comp -9, NOD2 RIPK2 PPI -13 and DiI quencher 3.3µM*.
CCOc1ccc(NC(=O)CN2CCN(CC(=O)Nc3ccc(Cl)c(C(F)(F)F)c3)CC2)cc1 was read as SR-BI uptake up -37, TLR9-MyD88 inh -8, SR-BI HDL uptake 37, Hep lipid drop -1, TLR4 MyD88 comp -7, NOD2 RIPK2 PPI 6 and DiI quencher 1%.
`CCOc1ccc(NS(=O)(=O)c2ccc(C(=O)NNC(=O)c3ccccc3O)cc2)cc1` gave SR-BI uptake up -127, TLR9-MyD88 inh -5, SR-BI HDL uptake 127*, NOD2 RIPK2 PPI -4 and DiI quencher 0.61µM*.
For Cc1cc2oc(=O)cc(CN3CCN(C/C=C/c4ccccc4)CC3)c2cc1O the results were SR-BI uptake up -76, TLR9-MyD88 inh -2, SR-BI HDL uptake 76*, TLR4 MyD88 comp -4, NOD2 RIPK2 PPI 12 and DiI quencher -7%.
NC(=O)c1cc(-c2ccccc2)sc1NC(=O)CN1CCCCC1 was read as SR-BI uptake up -73, TLR9-MyD88 inh 7, SR-BI HDL uptake 73*, Hep lipid drop -1, TLR4 MyD88 comp -9, NOD2 RIPK2 PPI 4 and DiI quencher 4%.
For Cc1c(-c2cccc(NC(=O)c3cccs3)c2)nc2ncccn12 the results were SR-BI uptake up -6, TLR9-MyD88 inh -4, SR-BI HDL uptake 6, Hep lipid drop 13, TLR4 MyD88 comp 1 and NOD2 RIPK2 PPI -7.
For COCCN(CC(=O)Nc1cccc(C)c1C)C(=O)CN1C(=O)NC2(CCCCC2)C1=O the results were SR-BI uptake up 9, TLR9-MyD88 inh -10, SR-BI HDL uptake -9 and NOD2 RIPK2 PPI 8.
Cc1cc(C)cc(NCc2ccncc2)c1 was read as SR-BI uptake up 18, TLR9-MyD88 inh -3, SR-BI HDL uptake -18, Hep lipid drop -2 and NOD2 RIPK2 PPI -1.
Screening CC1(NC(=O)CC(c2ccccc2)(c2ccccc2)c2ccccc2)CCN(CCCc2ccccc2)C1=O (stereo unspecified) returned SR-BI uptake up -5, TLR9-MyD88 inh 3, SR-BI HDL uptake 5 and NOD2 RIPK2 PPI 9.
`Cc1sc(NC(=O)Cc2ccc3c(c2)OCO3)nc1-c1ccc2c(c1)CCN2C(=O)c1cccc(F)c1` gave SR-BI uptake up -77, TLR9-MyD88 inh -12, SR-BI HDL uptake 77*, Hep lipid drop 41, TLR4 MyD88 comp 5, NOD2 RIPK2 PPI -4 and DiI quencher -2%.
For O=C1O[C@@H](c2ccccc2)C[C@@H](O)C(=O)CCCCc2ccccc21 the results were NOD2 RIPK2 PPI -6.
`O=C1NC[C@@H](CCCCN2C[C@H](Cc3ccccc3)N(CC3CCCCC3)C(=O)C2=O)N(Cc2ccccc2)C1=O` gave NOD2 RIPK2 PPI -2.
`Cc1ccc(C)c(NC(=O)C(CC(=O)O)C2CCCO2)c1` (stereo unspecified) gave SR-BI uptake up -77, TLR9-MyD88 inh -11, SR-BI HDL uptake 77*, Hep lipid drop -21, NOD2 RIPK2 PPI 1 and DiI quencher -2%.
For CCOc1cc(N2CCOCC2)c(OCC)cc1NC(=O)c1cc(-c2ccco2)nc2ccccc12 the results were SR-BI uptake up -79, TLR9-MyD88 inh -6, SR-BI HDL uptake 79*, TLR4 MyD88 comp 0, NOD2 RIPK2 PPI -4 and DiI quencher 24µM*.
`COc1ccc(Cl)cc1NC(=O)c1ccco1` gave SR-BI uptake up -5, TLR9-MyD88 inh -5, SR-BI HDL uptake 5, Hep lipid drop -1, TLR4 MyD88 comp 8 and NOD2 RIPK2 PPI 0.
Screening COC(Cn1c2c(c3cc(C)ccc31)CCCC2NCc1ccccc1)OC (stereo unspecified) returned Hep lipid drop 0 and NOD2 RIPK2 PPI -9.
Cc1cccc(NC(=S)NCc2ccc3c(c2)OCO3)c1C was read as SR-BI uptake up 1, TLR9-MyD88 inh -1, SR-BI HDL uptake -1, Hep lipid drop -25, TLR4 MyD88 comp -2 and NOD2 RIPK2 PPI 3.
For CCOc1cc(NC(=O)c2cccs2)c(OCC)cc1NC(=O)c1ccccn1 the results were SR-BI uptake up -68, TLR9-MyD88 inh -5, SR-BI HDL uptake 68, Hep lipid drop -3, TLR4 MyD88 comp 4 and NOD2 RIPK2 PPI 9.
For CC(=O)Nc1ccc(NC(=O)CCCN2C(=O)C(c3ccccc3)Oc3cccnc32)cc1 (stereo unspecified) the results were TLR9-MyD88 inh 1 and NOD2 RIPK2 PPI -4.
For C=CCn1c(NCc2cc(Cl)ccc2O)nc2ccccc21 the results were SR-BI uptake up -24, TLR9-MyD88 inh 1, SR-BI HDL uptake 24, Hep lipid drop -9 and NOD2 RIPK2 PPI 2.
`COc1ccc(-c2nc(CN3CCN(c4ncnc5ccccc45)CC3)c(C)o2)c(OC)c1` gave SR-BI uptake up -72, TLR9-MyD88 inh -10, SR-BI HDL uptake 72*, Hep lipid drop -20, TLR4 MyD88 comp 6, NOD2 RIPK2 PPI -7 and DiI quencher -1%.
Screening CC(=O)Nc1ccc(-c2cc(C(=O)O)c3ccc(C)cc3n2)cc1 returned SR-BI uptake up 14, TLR9-MyD88 inh -5, SR-BI HDL uptake -14, Hep lipid drop 5 and NOD2 RIPK2 PPI -2.
Cn1c(C(=O)N2CCC(C(=O)N3CCN(Cc4ccc5c(c4)OCO5)CC3)CC2)cc2sccc21 was read as SR-BI uptake up -72, TLR9-MyD88 inh 4, SR-BI HDL uptake 72*, Hep lipid drop -3, TLR4 MyD88 comp 5, NOD2 RIPK2 PPI 0 and DiI quencher -3%.
`CSc1ccccc1OCc1cc(C(=O)N(C)Cc2c(C)n[nH]c2C)no1` gave SR-BI uptake up -78, TLR9-MyD88 inh -6, SR-BI HDL uptake 78*, Hep lipid drop -12, NOD2 RIPK2 PPI -7 and DiI quencher -4%.
`CCc1nnc(NC(=O)Cc2ccc(OCc3c(C)noc3C)cc2)s1` gave TLR9-MyD88 inh 3, Hep lipid drop 0, TLR4 MyD88 comp 14 and NOD2 RIPK2 PPI -3.
